Experimental data taken from ChEMBL document CHEMBL4350961, “Discovery of Pyrrolo[3,2- d]pyrimidin-4-one Derivatives as a New Class of Potent and Cell-Active Inhibitors of P300/CBP-Associated Factor Bromodomain” (J Med Chem, 2019).
Active and inactive are the calls of the source. The rule behind the calls is not given here.

Tests used:
[1] = test system: MEF; assay: Effect on Tfap4 gene expression in MEF cells at 2.5 uM measured after 48 hrs by RNA-sequencing analysis relative to control; type: functional, Mus musculus
How it was run: (§1)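 Mouse embryonic fibroblasts treated 48 h; negative-control enantiomer at 2.5 µM, DMSO as blank. Total RNA extracted with TRIzol, checked by NanoDrop, then RNA-seq with n = 3 per set. Genes called changed at >1.5-fold with p < 0.05 against blank.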

[2] = test system: MEF; assay: Effect on Ttbk1 gene expression in MEF cells at 2.5 uM measured after 48 hrs by RNA-sequencing analysis relative to control; type: functional, Mus musculus; how it was run: as §1
[3] = test system: MEF; assay: Effect on H60b gene expression in MEF cells at 2.5 uM measured after 48 hrs by RNA-sequencing analysis relative to control; type: functional, Mus musculus; how it was run: as §1
[4] = target: T1, Histone acetyltransferase KAT2B (Homo sapiens, UniProt Q92831); assay: Binding affinity to human N-terminal His-tagged PCAF assessed as change in melting temperature at 10 uM by SYPRO orange dye-based fluorescence assay
How it was run: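 Thermal shift with His-tagged human bromodomain at 2 μM final in 10 mM HEPES pH 7.5, 500 mM NaCl. Compound at 10 μM final with 0.1% DMSO; SYPRO Orange at 1:1000. Equilibrated 3 min at 25 °C, then heated from 25 to 95 °C at 1 °C/min. Melting temperature shift taken from fluorescence; at least duplicate.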
Target sequence in this assay (Q92831 whole entry, looked up): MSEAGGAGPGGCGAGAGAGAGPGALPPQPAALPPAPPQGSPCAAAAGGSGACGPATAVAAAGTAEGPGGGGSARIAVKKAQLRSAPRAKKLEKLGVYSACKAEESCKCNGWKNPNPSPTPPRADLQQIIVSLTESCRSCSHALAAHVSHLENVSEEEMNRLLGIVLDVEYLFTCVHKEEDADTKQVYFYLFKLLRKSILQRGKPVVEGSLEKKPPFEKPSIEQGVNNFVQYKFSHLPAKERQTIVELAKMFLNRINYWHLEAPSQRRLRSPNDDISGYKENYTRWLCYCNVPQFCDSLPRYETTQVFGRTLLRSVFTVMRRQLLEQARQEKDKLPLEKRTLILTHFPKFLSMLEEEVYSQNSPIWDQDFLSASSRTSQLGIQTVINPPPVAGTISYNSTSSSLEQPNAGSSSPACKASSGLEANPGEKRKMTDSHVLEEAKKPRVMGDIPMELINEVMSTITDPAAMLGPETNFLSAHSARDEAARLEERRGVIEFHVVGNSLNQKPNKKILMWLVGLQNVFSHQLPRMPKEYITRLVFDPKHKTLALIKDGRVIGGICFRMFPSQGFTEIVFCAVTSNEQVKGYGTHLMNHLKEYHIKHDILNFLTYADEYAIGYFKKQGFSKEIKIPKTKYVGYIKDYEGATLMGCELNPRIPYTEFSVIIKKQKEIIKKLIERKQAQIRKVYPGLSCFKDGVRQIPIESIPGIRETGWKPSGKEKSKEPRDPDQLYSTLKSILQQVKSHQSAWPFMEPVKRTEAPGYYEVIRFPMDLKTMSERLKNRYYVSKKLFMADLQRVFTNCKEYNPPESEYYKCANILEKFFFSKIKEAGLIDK

[5] = test system: MEF; assay: Effect on Icos gene expression in MEF cells at 2.5 uM measured after 48 hrs by RNA-sequencing analysis relative to control; type: functional, Mus musculus; how it was run: as §1
[6] = target: T1, Histone acetyltransferase KAT2B; assay: Binding affinity to human N-terminal His-tagged PCAF by isothermal titration calorimetry
Target sequence in this assay (Q92831 whole entry): as the sequence (Q92831 whole entry, looked up) above

[7] = test system: MEF; assay: Effect on Slco1a5 gene expression in MEF cells at 2.5 uM measured after 48 hrs by RNA-sequencing analysis relative to control; type: functional, Mus musculus; how it was run: as §1
[8] = test system: MEF; assay: Effect on P2rx6 gene expression in MEF cells at 2.5 uM measured after 48 hrs by RNA-sequencing analysis relative to control; type: functional, Mus musculus; how it was run: as §1
[9] = test system: MEF; assay: Effect on Gm36718 gene expression in MEF cells at 2.5 uM measured after 48 hrs by RNA-sequencing analysis relative to control; type: functional, Mus musculus; how it was run: as §1
[10] = test system: MEF; assay: Effect on Slc26a7 gene expression in MEF cells at 2.5 uM measured after 48 hrs by RNA-sequencing analysis relative to control; type: functional, Mus musculus; how it was run: as §1
[11] = test system: MEF; assay: Effect on Celsr1 gene expression in MEF cells at 2.5 uM measured after 48 hrs by RNA-sequencing analysis relative to control; type: functional, Mus musculus; how it was run: as §1
[12] = test system: MEF; assay: Effect on Slitrk6 gene expression in MEF cells at 2.5 uM measured after 48 hrs by RNA-sequencing analysis relative to control; type: functional, Mus musculus; how it was run: as §1
[13] = test system: MEF; assay: Effect on Lonrf3 gene expression in MEF cells at 2.5 uM measured after 48 hrs by RNA-sequencing analysis relative to control; type: functional, Mus musculus; how it was run: as §1
[14] = test system: MEF; assay: Effect on Ooep gene expression in MEF cells at 2.5 uM measured after 48 hrs by RNA-sequencing analysis relative to control; type: functional, Mus musculus; how it was run: as §1
[15] = test system: MEF; assay: Effect on Zfyve28 gene expression in MEF cells at 2.5 uM measured after 48 hrs by RNA-sequencing analysis relative to control; type: functional, Mus musculus
How it was run: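 MEF cells treated for 48 h with test compound, with (S,S) enantiomer at 2.5 µM as negative control and DMSO as blank; total RNA (TRIzol, n = 3 per set) analysed by RNA-seq; genes counted as changed at >1.5-fold, p < 0.05, relative to blank control.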

[16] = target: Wee1-like protein kinase 2 (Homo sapiens) (UniProt P0C1S8); assay: Inhibition of recombinant full-length human WEE1b at 10 uM using LSNLYHQGKFLQTFCGSPLYRRR as substrate measured after 120 mins in presence of [gamma33P]ATP by scintillation counting method
Sequence of Wee1-like protein kinase 2 (Homo sapiens) (P0C1S8 whole entry, looked up): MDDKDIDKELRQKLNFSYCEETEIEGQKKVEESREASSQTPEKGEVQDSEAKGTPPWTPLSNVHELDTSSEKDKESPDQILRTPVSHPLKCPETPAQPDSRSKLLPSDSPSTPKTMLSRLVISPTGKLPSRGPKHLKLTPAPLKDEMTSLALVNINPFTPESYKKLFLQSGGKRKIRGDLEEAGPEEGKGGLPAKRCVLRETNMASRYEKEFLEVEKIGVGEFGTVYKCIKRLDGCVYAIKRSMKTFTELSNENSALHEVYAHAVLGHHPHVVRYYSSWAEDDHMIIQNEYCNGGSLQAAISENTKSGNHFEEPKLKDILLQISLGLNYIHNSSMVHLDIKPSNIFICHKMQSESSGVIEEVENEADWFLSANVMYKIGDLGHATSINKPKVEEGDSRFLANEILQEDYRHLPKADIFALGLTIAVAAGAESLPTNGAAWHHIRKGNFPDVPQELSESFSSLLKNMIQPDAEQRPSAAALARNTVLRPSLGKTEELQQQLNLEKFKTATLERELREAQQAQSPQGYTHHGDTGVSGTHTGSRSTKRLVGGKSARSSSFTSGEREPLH

[17] = target: Serine/threonine-protein kinase mTOR (Homo sapiens) (UniProt P42345); assay: Inhibition of recombinant full-length human mTOR at 10 uM measured after 40 mins in presence of [gamma33P]ATP by scintillation counting method
[18] = target: Calcium/calmodulin-dependent protein kinase type 1 (Homo sapiens) (UniProt Q14012); assay: Inhibition of recombinant human CaMK1 (2 to end residues) at 10 uM using calmodulin as substrate measured after 40 mins in presence of [gamma33P]ATP by scintillation counting method
Sequence of Calcium/calmodulin-dependent protein kinase type 1 (Homo sapiens) (Q14012 whole entry, looked up): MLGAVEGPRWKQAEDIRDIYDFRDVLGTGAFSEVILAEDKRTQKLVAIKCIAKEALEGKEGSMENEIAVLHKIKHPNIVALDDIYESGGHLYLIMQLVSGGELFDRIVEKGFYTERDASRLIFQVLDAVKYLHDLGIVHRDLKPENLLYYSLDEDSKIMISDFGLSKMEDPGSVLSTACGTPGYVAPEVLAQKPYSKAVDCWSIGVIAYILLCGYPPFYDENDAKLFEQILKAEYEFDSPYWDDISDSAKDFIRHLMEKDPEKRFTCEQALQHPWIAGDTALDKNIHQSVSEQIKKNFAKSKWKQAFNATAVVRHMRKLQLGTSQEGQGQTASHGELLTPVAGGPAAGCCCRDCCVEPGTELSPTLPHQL

[19] = target: NUAK family SNF1-like kinase 1 (Homo sapiens) (UniProt O60285); assay: Inhibition of recombinant human ARK5 (2 to end residues) at 10 uM using KKKVSRSGLYRSPSMPENLNRPR as substrate measured after 40 mins in presence of [gamma33P]ATP by scintillation counting method
Sequence of NUAK family SNF1-like kinase 1 (Homo sapiens) (O60285 whole entry, the tested form may be a part, canonical isoform): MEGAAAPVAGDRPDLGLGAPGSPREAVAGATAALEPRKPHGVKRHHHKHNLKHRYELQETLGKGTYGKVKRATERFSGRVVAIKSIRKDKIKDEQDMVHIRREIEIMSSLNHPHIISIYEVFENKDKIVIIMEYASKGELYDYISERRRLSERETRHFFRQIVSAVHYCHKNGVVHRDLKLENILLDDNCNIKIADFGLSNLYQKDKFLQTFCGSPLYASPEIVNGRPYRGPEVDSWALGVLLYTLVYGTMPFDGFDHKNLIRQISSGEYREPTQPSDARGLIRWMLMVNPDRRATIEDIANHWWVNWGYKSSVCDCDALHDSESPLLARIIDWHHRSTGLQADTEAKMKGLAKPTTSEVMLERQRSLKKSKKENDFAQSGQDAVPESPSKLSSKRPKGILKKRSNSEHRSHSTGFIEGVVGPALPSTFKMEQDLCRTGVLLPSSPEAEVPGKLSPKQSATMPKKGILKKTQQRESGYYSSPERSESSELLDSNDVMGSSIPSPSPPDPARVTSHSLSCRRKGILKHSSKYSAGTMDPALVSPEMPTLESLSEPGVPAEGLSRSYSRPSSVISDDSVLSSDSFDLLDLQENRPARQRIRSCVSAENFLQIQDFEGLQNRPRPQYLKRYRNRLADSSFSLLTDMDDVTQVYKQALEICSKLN

[20] = target: Bromodomain-containing protein 4 (Homo sapiens) (UniProt O60885); assay: Binding affinity to human partial length BRD4 bromodomain 2 long isoform (K333 to E460 residues) expressed in bacterial expression system at 1 uM by BROMOscan assay
How it was run: (§2)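 BROMOscan bromodomain cross-screen run by an outside service, compound at 1 µM against 32 recombinant bromodomains. Binding given as percent of control.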

[21] = target: Serine/threonine-protein kinase MAK (Homo sapiens) (UniProt P20794); assay: Inhibition of recombinant full-length human MAK at 10 uM using RRRFRPASPLRGPPK as substrate measured after 120 mins in presence of [gamma33P]ATP by scintillation counting method
[22] = target: Activin receptor type-1B (Homo sapiens) (UniProt P36896); assay: Inhibition of recombinant human ALK4 (150 to end residues) at 10 uM using casein as substrate measured after 40 mins in presence of [gamma33P]ATP by scintillation counting method
Sequence of Activin receptor type-1B (Homo sapiens) (P36896 whole entry): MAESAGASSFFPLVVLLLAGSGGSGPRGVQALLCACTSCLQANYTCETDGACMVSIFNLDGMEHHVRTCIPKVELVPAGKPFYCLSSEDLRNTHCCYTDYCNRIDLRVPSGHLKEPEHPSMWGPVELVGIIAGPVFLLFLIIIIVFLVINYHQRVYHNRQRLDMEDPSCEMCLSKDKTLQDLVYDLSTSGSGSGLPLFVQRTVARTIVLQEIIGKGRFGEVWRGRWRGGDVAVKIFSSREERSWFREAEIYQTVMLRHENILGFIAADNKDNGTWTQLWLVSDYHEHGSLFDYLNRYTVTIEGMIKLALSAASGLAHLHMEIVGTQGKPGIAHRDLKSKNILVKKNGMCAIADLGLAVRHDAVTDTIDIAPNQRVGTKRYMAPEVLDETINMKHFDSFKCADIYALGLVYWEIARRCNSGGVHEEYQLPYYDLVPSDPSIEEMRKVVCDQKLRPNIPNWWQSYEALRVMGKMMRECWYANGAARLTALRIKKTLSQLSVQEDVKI

[23] = test system: Epidermal growth factor receptor (Homo sapiens), P00533 [T790M]; assay: Inhibition of recombinant human EGFR T790M mutant (696 to end residues) at 10 uM using GGMEDIYFEFMGGKKK as substrate measured after 40 mins in presence of [gamma33P]ATP by scintillation counting method
Sequence of Epidermal growth factor receptor (Homo sapiens), P00533 [T790M] (P00533 whole entry T790M): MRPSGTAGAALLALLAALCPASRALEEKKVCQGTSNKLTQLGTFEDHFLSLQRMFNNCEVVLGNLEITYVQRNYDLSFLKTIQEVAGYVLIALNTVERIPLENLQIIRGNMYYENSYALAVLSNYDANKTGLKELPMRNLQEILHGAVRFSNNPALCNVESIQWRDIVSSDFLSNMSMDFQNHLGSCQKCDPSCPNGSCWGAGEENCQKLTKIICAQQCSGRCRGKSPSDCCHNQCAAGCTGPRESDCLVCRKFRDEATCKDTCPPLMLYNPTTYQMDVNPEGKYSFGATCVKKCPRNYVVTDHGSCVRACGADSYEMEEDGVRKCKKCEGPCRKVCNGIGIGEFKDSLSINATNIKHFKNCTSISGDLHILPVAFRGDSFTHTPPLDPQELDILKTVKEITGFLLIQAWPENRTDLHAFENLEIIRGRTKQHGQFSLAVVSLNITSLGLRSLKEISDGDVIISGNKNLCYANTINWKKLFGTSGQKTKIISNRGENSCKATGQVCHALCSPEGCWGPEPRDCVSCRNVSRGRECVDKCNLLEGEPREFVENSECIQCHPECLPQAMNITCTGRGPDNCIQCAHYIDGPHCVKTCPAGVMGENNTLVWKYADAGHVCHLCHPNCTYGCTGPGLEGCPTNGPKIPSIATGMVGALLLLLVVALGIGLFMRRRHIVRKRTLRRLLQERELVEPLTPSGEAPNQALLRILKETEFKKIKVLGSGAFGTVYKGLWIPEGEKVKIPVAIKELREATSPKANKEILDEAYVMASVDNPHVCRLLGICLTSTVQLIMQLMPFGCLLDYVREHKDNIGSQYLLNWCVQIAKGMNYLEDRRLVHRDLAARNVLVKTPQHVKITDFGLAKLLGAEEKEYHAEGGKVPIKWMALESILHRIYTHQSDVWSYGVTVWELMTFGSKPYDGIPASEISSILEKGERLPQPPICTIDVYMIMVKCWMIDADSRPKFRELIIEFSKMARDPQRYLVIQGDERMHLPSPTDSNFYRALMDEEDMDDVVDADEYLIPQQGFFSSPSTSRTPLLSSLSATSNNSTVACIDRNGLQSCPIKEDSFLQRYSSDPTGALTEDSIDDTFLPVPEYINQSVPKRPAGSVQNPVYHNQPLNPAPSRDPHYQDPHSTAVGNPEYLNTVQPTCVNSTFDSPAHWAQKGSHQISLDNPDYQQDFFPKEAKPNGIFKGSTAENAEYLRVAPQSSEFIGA

[24] = target: Dual specificity mitogen-activated protein kinase kinase 3 (Homo sapiens) (UniProt P46734); assay: Inhibition of human MKK3 at 10 uM by radiometric method
How it was run: (§3)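 Kinase panel of 422 kinases screened by Eurofins KinaseProfiler at a single test-compound concentration of 10 µM.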

[25] = target: Proto-oncogene tyrosine-protein kinase Src (Homo sapiens) (UniProt P12931); assay: Inhibition of recombinant full-length human SRC at 10 uM using Cdc2 peptide as substrate measured after 40 mins in presence of [gamma33P]ATP by scintillation counting method
Sequence of Proto-oncogene tyrosine-protein kinase Src (Homo sapiens) (P12931 2-536 limits assumed): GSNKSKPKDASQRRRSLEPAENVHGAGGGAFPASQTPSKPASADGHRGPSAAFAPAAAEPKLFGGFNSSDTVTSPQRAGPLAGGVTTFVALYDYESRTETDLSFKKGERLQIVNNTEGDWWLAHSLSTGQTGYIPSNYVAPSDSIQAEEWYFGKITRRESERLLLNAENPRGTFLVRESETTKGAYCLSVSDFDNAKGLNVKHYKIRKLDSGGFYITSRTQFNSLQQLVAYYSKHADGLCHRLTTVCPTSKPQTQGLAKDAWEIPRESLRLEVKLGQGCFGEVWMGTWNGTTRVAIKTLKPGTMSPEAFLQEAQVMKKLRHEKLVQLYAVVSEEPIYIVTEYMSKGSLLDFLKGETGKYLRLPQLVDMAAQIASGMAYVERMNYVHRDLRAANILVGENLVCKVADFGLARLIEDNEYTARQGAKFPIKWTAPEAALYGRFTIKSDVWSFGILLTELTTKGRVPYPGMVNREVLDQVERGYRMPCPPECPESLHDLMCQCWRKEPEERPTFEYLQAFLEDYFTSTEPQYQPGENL

[26] = target: Bromodomain adjacent to zinc finger domain protein 2B (Homo sapiens) (UniProt Q9UIF8); assay: Binding affinity to human partial length BAZ2B (S2054 to S2168 residues) expressed in bacterial expression system at 1 uM by BROMOscan assay; how it was run: as §2
[27] = target: Serine/threonine-protein kinase SIK1 (Homo sapiens) (UniProt P57059); assay: Inhibition of human SIK (1 to 281 residues) using AMARAASAAALARRR as substrate measured after 40 mins in presence of [gamma33P]ATP by scintillation counting method; how it was run: as §3
[28] = species on record: Mus musculus; assay: Inhibition of recombinant full-length mouse PI3K p110alpha/p85alpha E545K mutant at 10 uM using phosphatidylinositol-4, 5-bisphosphate as substrate measured after 40 mins by HTRF assay

Compound	fold change (FC) [1]	fold change (FC) [2]	fold change (FC) [3]	ΔTm [4]	fold change (FC) [5]	Kd [6]	fold change (FC) [7]	fold change (FC) [8]	fold change (FC) [9]	fold change (FC) [10]	fold change (FC) [11]	fold change (FC) [12]	fold change (FC) [13]	fold change (FC) [14]	fold change (FC) [15]	other results
CN1C[C@@H](Nc2nc3cc[nH]c3c(=O)n2C)C[C@@H](c2ccc3c(c2)OCCO3)C1	>1.5	>1.5	>1.5	0.7 °C	>1.5	> 10 µM	>1.5	>1.5	>1.5	>1.5	>1.5	>1.5	>1.5	>1.5	>1.5	–
CN1C[C@H](Nc2nc3cc[nH]c3c(=O)n2C)C[C@H](c2ccc3c(c2)OCCO3)C1	>1.5	>1.5	>1.5	9.5 °C	>1.5	0.078 µM	>1.5	>1.5	>1.5	>1.5	>1.5	>1.5	>1.5	>1.5	>1.5	inhibition [16]: inactive; inhibition [17]: inactive; inhibition [18]: inactive; inhibition [19]: inactive; Activity [20]: inactive; inhibition [21]: inactive; inhibition [22]: inactive; inhibition [23]: inactive; inhibition [24]: inactive; inhibition [25]: inactive; Activity [26]: Active; inhibition [27]: inactive; inhibition [28]: inactive
